# In ChEMBL document CHEMBL1123980, “Serotonergic properties of spiroxatrine enantiomers” (J Med Chem, 1988):
# Tests used:
# [1] = target: T1, 5-hydroxytryptamine receptor 1A (Rattus norvegicus, UniProt P19327); experiment: Binding affinity against 5-hydroxytryptamine 1A receptor of rat was determined using [3H]8-OH-DPAT in binding assay
# T1 sequence (P19327 whole entry): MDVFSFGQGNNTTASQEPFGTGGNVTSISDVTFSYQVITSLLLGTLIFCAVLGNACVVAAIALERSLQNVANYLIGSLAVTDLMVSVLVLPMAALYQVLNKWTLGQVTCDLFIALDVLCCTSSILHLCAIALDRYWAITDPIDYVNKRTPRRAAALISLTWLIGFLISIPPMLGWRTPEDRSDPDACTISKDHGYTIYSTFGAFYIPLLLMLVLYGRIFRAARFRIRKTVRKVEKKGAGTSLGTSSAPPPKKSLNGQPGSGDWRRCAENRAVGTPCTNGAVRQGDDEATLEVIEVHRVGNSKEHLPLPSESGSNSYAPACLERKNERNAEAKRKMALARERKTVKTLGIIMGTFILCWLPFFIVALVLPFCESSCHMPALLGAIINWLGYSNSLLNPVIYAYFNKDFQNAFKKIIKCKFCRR
# Summary of the method: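 Rat (male Sprague-Dawley) cerebral cortex membranes, washed 4 times with a 10 min 37 °C preincubation, 10 mg wet tissue/mL. 1 nM [3H]-8-OH-DPAT in 50 mM Tris, 3 mM CaCl2, pargyline, pH 7.4; 15 min, 37 °C; filtration on PEI-treated GF/B filters, scintillation counting. Nonspecific binding with 10 µM 5-HT. IC50 read graphically and converted to apparent Ki (Cheng-Prusoff).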
# [2] = target: 5-hydroxytryptamine receptor 1B (Rattus norvegicus, UniProt P28564); experiment: Binding affinity towards 5-hydroxytryptamine 1B receptor in rat was determined using 50 uL of [125I]ICYP in binding assay
# Chain of 5-hydroxytryptamine receptor 1B (P28564 whole entry): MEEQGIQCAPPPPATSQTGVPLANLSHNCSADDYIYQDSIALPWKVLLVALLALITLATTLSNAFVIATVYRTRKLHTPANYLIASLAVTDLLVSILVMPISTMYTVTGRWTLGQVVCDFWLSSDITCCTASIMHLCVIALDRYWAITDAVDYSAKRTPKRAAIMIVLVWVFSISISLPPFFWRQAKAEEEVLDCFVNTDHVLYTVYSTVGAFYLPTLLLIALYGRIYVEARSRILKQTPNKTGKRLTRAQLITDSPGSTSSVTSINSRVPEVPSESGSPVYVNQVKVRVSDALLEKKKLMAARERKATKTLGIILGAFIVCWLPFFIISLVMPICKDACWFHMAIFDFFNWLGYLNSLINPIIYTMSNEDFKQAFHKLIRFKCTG
# Summary of the method: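 [125I]ICYP at 150 pM final, in Tris/CaCl2/pargyline medium with 60 µM (-)-isoproterenol to block β-adrenergic sites. 15 min at 37 °C; ice-cold phosphate dilution, GF/B filtration, gamma counting. Nonspecific binding with 10 µM 5-HT.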
# [3] = target: Serotonin 2 (5-HT2) receptor (Rattus norvegicus, UniProt P30994+P08909+P14842); experiment: Binding affinity towards serotonin 5-hydroxytryptamine 2 receptor of rat determined using 0.5 nM of [3H]ketanserin in binding assay; type: protein assay
# Summary of the method: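 0.5 nM [3H]ketanserin in the same buffer, no CaCl2 or pargyline; 15 min at 37 °C; filtration and scintillation counting. Nonspecific binding with 10 µM methysergide. IC50 read graphically and converted to apparent Ki (Cheng-Prusoff).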
# [4] = target: T2, Adrenergic receptor alpha-1 (Rattus norvegicus, UniProt P15823+P23944+P43140); experiment: Binding affinity against alpha-1 adrenergic receptor of rat was determined using 0.5 nM of [3H]WB-4101 in binding assay; type: protein assay
# T2 sequence (P15823 whole entry): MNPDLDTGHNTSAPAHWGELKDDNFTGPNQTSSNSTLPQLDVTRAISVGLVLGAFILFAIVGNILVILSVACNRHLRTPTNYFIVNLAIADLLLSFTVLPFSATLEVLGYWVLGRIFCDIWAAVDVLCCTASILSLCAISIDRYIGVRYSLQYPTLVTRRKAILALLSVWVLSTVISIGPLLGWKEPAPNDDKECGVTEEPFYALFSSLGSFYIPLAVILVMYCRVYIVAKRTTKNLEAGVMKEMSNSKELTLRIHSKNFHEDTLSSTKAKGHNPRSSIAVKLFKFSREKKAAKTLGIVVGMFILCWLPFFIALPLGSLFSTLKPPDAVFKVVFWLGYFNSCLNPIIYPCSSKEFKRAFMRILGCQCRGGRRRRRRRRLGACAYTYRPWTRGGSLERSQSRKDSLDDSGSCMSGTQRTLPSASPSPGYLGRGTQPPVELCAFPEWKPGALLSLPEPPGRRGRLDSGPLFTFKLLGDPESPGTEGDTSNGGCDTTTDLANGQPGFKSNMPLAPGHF
# T2 sequence (P23944 whole entry): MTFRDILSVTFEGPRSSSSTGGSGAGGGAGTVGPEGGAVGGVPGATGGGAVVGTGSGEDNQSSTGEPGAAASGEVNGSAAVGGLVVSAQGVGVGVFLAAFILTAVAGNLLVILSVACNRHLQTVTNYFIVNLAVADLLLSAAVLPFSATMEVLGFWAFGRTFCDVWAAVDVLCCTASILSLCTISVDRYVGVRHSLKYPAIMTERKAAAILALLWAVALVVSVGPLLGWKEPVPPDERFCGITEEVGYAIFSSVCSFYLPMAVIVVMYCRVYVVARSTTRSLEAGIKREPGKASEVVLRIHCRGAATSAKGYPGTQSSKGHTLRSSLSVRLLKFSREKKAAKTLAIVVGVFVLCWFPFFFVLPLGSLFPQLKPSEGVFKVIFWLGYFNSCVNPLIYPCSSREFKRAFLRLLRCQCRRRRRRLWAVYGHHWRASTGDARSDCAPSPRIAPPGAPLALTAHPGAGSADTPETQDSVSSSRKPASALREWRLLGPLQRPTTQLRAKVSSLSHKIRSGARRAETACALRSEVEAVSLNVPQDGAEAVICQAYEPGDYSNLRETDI
# T2 sequence (P43140 whole entry): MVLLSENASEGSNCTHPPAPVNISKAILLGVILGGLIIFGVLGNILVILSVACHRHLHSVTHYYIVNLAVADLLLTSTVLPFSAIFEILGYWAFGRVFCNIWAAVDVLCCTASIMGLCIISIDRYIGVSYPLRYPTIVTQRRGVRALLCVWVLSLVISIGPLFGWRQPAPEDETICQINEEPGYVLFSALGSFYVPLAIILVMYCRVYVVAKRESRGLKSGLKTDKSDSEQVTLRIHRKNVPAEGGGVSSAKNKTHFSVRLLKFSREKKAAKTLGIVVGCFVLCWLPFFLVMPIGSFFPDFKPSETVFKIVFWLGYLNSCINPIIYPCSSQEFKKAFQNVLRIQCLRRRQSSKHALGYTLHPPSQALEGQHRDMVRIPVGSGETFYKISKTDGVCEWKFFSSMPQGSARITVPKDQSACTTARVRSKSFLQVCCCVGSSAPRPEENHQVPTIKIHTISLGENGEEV
# Summary of the method: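 Washed rat cerebral cortex membranes at 10 mg wet tissue/mL, under the 8-OH-DPAT assay conditions (Tris/CaCl2/pargyline, pH 7.4, 15 min, 37 °C, filtration). Final [3H]WB4101 0.5 nM, with 1 µM 5-HT added to mask 5-HT1A sites. Nonspecific binding with 1 µM prazosin. Apparent Ki from graphical IC50 via Cheng-Prusoff.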
# D(2) dopamine receptor = D(2) dopamine receptor (Rattus norvegicus, UniProt P61169); experiment: Binding affinity against Dopamine receptor D2 of rat was determined using 2 nM of [3H]sulpiride in binding assay
# Chain of D(2) dopamine receptor (P61169 whole entry): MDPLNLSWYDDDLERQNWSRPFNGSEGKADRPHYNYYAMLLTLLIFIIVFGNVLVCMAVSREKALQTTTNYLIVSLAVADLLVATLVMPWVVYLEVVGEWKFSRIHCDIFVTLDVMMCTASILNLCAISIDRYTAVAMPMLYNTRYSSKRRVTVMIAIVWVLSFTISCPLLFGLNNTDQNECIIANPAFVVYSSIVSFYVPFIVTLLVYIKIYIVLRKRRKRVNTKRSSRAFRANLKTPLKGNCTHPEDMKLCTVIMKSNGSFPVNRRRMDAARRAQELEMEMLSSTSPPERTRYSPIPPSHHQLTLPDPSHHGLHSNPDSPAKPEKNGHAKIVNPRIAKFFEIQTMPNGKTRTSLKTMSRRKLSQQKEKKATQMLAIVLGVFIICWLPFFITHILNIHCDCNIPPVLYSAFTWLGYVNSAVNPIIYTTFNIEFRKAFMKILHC
# Summary of the method: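 Striatal membranes from male Sprague-Dawley rats in Tris buffer with 108 mM NaCl, 4.7 mM KCl, 1.3 mM CaCl2, pH 7.4, 4 mg wet tissue/mL. Final [3H]sulpiride 2 nM; incubated 20 min at 37 °C, then vacuum filtration. Specific binding defined with 1 µM spiperone. IC50 read graphically and converted to apparent Ki (Cheng-Prusoff).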
smiles,measurement,setting,value
O=C1NCN(c2ccccc2)C12CCN(CC1COc3ccccc3O1)CC2 (stereo in doubt; (+)) [SPIROXATRINE],Ki,[1],21 nM
same,Ki,[2],> 10000 nM
same,Ki,[3],858 nM
same,Ki,[4],1050 nM
same,Ki,D(2) dopamine receptor,1.45 nM
O=C1NCN(c2ccccc2)C12CCN(CC1COc3ccccc3O1)CC2 (stereo in doubt; (-)) [SPIROXATRINE],Ki,[1],1.9 nM
same,Ki,[2],> 10000 nM
same,Ki,[3],113 nM
same,Ki,[4],149 nM
same,Ki,D(2) dopamine receptor,0.22 nM
